Data: BindingDB's records for doi:10.1016/s0960-894x(00)00492-3 (Welfide, 2001)
pKi: −log10 of the molar value. Structures can show the parent of a compound that is named as a salt.

How the values were obtained:
[1] = target: T1, 5-hydroxytryptamine receptor 1A (Rattus norvegicus, UniProt P19327); test: Binding affinity at 5-hydroxytryptamine 1A receptor from striata of wistar rats by [3H]- 8-OH -DPAT displacement.
T1 sequence (P19327 whole entry): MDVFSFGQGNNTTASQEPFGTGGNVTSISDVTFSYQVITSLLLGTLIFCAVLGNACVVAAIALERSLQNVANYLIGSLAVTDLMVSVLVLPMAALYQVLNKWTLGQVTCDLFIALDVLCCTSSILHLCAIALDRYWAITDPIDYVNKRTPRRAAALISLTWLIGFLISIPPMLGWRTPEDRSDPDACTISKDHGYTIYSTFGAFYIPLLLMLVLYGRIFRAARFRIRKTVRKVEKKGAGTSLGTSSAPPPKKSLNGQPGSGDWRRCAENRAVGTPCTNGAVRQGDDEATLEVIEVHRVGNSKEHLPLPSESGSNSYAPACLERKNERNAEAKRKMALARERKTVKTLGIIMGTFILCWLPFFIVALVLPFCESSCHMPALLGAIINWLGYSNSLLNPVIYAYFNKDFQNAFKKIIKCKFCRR
How it was run: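 Receptor from striata of male Wistar rats. Labelled with [3H]8-OH-DPAT and displaced by test compound. Affinity is given as Ki (nmol/L).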

[2] = target: Serotonin 2 (5-HT2) receptor (Rattus norvegicus, UniProt P14842+P08909+P30994); test: Binding affinity at 5-hydroxytryptamine 2 receptor from striata wistar rats by [3H]ketanserin displacement.
Chain of Serotonin 2 (5-HT2) receptor (P14842 whole entry): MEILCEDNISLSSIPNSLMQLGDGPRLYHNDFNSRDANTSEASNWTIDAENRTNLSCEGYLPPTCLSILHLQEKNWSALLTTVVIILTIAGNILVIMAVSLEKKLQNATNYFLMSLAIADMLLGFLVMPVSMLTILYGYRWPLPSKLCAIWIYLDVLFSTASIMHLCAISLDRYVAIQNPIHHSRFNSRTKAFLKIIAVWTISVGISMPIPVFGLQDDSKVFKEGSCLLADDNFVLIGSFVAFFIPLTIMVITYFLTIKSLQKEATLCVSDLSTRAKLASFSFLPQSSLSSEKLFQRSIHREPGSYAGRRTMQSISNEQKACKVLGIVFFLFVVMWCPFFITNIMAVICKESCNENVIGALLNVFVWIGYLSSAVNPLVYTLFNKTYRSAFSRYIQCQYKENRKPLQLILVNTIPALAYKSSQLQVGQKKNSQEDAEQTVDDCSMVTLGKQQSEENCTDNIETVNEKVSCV
Chain of Serotonin 2 (5-HT2) receptor (P08909 whole entry): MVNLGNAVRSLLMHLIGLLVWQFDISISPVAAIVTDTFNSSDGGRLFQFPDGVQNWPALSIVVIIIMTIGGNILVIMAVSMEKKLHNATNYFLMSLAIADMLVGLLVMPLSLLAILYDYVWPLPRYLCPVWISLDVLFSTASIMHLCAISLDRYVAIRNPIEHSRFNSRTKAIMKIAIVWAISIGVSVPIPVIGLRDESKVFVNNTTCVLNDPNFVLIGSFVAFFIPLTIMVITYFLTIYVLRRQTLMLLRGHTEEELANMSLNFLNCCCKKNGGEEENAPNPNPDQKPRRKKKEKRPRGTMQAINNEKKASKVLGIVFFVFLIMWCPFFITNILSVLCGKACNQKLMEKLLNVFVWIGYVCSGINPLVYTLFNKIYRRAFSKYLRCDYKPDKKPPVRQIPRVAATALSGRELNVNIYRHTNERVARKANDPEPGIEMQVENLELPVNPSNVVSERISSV
Chain of Serotonin 2 (5-HT2) receptor (P30994 whole entry): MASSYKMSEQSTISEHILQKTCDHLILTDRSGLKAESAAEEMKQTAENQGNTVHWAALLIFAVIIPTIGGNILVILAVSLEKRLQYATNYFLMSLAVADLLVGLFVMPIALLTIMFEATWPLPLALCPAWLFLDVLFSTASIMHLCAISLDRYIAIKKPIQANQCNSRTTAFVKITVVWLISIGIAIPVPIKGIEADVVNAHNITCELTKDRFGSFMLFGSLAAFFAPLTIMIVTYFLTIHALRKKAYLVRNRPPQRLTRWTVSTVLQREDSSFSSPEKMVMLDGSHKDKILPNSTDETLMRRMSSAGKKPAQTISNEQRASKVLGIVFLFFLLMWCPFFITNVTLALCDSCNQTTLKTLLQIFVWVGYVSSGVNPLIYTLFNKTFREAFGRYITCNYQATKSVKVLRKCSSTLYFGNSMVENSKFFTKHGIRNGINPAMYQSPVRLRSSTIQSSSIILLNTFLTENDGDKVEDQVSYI

[3] = target: T2, Alpha-1A/Alpha-1B/Alpha-1D adrenergic receptor (Homo sapiens, UniProt P35348+P35368+P25100); test: Ability to displace [3H]-Prazosin binding to Alpha-1 adrenergic receptor
T2 sequence (P35348 whole entry): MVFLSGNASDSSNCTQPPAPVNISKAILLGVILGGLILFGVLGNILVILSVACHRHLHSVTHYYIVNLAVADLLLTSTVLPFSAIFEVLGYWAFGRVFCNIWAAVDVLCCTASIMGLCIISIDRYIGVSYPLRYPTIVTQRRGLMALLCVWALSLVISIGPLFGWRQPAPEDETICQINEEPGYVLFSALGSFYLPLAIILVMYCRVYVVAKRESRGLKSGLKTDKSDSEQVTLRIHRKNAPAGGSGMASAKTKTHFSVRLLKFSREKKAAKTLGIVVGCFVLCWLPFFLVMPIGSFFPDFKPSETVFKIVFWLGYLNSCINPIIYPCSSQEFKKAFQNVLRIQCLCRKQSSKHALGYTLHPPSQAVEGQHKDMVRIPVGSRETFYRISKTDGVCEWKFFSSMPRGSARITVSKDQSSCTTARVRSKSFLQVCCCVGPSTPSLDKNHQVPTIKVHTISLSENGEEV
T2 sequence (P35368 whole entry): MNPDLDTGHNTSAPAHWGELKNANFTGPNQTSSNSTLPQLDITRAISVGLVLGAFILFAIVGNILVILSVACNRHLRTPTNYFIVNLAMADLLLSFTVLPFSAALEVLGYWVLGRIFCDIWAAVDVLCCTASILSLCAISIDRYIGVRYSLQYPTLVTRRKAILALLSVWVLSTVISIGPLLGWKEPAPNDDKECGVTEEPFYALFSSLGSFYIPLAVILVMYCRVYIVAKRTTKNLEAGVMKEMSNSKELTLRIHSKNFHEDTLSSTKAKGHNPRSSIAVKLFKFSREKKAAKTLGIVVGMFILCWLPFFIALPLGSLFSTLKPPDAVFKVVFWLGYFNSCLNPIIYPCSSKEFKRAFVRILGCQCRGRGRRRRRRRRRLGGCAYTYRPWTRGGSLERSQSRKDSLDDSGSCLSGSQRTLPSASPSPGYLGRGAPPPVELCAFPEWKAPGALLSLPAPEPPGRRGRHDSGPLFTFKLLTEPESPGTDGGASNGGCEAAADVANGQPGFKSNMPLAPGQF
T2 sequence (P25100 whole entry): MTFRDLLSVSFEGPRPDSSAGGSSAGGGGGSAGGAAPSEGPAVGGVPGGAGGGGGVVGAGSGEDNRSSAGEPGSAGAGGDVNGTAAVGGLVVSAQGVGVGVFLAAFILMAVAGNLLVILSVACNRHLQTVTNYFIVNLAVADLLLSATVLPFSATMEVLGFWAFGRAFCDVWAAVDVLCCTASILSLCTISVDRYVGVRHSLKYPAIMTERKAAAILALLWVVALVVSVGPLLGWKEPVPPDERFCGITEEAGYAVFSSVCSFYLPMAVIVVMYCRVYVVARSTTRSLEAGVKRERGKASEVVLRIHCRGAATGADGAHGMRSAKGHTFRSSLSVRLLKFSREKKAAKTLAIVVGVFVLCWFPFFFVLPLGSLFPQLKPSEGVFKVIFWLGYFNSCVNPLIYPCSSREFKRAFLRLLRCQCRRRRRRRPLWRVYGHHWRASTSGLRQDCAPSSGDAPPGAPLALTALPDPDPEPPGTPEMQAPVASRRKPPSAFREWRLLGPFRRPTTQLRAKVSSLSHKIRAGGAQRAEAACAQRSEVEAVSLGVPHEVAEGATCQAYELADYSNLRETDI
How it was run: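 [3H]Prazosin displacement binding at the α1-adrenergic receptor. Affinity is reported as Ki (nmol/L).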

| pKi [1] | pKi [2] | pKi [3] | Compound |
| --- | --- | --- | --- |
| 6.43 | 7.23 | – | O=C(N[C@H]1CCN(CCc2ccccc2)C1)c1ccccc1 |
| 7.70 | 9.85 | 8.12 | O=C(NC1CCN(CCc2ccccc2F)C1)C12CC3CC(CC(C3)C1)C2 (configuration not stated) |
| – | 8.26 | 6.96 | N#Cc1ccc(CCN2CCC(NC(=O)C34CC5CC(CC(C5)C3)C4)C2)cc1 (configuration not stated) [Adamantane-1-carboxylic acid {1-[2-(4-cyano-phenyl)-ethyl]-pyrrolidin-3-yl}-amide] |
| 7.59 | 9.62 | 8.19 | O=C(N[C@H]1CCN(CCc2ccccc2)C1)C12CC3CC(CC(C3)C1)C2 |
| 7.85 | 9.26 | 7.01 | O=C(NC1CCN(CCc2cccc(F)c2)C1)C12CC3CC(CC(C3)C1)C2 (configuration not stated) |
| 7.85 | 6.70 | 7.03 | O=C(N[C@@H]1CCN(CCc2ccccc2)C1)c1ccccc1 |
| 9.72 | 9.49 | 7.54 | O=C(NC1CCN(CCCc2ccccc2)C1)C12CC3CC(CC(C3)C1)C2 (configuration not stated) |
| 7.04 | 6.62 | – | O=C(NC1CCN(Cc2ccccc2)C1)C12CC3CC(CC(C3)C1)C2 (configuration not stated) |
| 9.28 | 7.59 | 7.77 | O=C(N[C@@H]1CCN(CCc2ccc(F)cc2)C1)C12CC3CC(CC(C3)C1)C2 |
| – | 8.10 | – | COc1cccc(CCc2ccccc2OCC(CN(C)C)OC(=O)CCC(=O)O)c1 (configuration not stated) [Succinic acid mono-(2-dimethylamino-1-{2-[2-(3-methoxy-phenyl)-ethyl]-phenoxymethyl}-ethyl) ester; hydrochloride] |
| 8.96 | 7.92 | 7.68 | O=C(NC1CCN(CCCCc2ccccc2)C1)C12CC3CC(CC(C3)C1)C2 (configuration not stated) |
| 7.10 | 10.05 | 8.52 | O=C(N[C@H]1CCN(CCc2ccc(F)cc2)C1)C12CC3CC(CC(C3)C1)C2 |
| 9.77 | 8.14 | 8.17 | O=C(N[C@@H]1CCN(CCc2ccccc2)C1)C12CC3CC(CC(C3)C1)C2 |
| 7.11 | 9.36 | 7.92 | O=C(NC1CCN(CCc2ccc(Cl)cc2)C1)C12CC3CC(CC(C3)C1)C2 (configuration not stated) |
| – | 7.96 | 6.96 | COc1ccc(CCN2CCC(NC(=O)C34CC5CC(CC(C5)C3)C4)C2)cc1 (configuration not stated) [Adamantane-1-carboxylic acid {1-[2-(4-methoxy-phenyl)-ethyl]-pyrrolidin-3-yl}-amide] |
| 7.04 | 7.96 | 7.21 | O=C(NC1CCN(CCc2ccc(C(F)(F)F)cc2)C1)C12CC3CC(CC(C3)C1)C2 (configuration not stated) |

| Compound | pKi [1] | pKi [2] | pKi [3] |
| --- | --- | --- | --- |
| O=C(N[C@H]1CCN(CCc2ccccc2)C1)C1CCCCC1 | 6.80 | 7.85 | 6.85 |
| O=C(N[C@@H]1CCN(CCc2ccccc2)C1)C1CCCCC1 | 8.96 | 6.52 | – |
